Converted amounts (≈) assume the structure as drawn. “And” between values parts separate entries of the source, which are not always exact repeats. Identical values can stand only once.
Legend:
[1] = successive pKa of the acid itself; no reference given; cited from earlier work
[2] = molecular target: Cdk-2/A (Homo sapiens, UniProt P24941); assay: Cdk-2/A radioactive; type: biochemical; conditions: read-out: % inhibition (±SD) Cdk-2/A, 500 nM
In short: (§1)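 Radioactive filter-binding kinase assay using 33P-ATP, run at an external kinase-profiling centre, with the test compound at 500 nM. Enzyme activity remaining was expressed as a percentage of control, and % inhibition was calculated as 100 − % enzyme activity.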

[3] = moisture content by loss on drying; type: physicochemical; conditions: at the end of 6 months
[4] = tested on: Cdk-9; conditions: read-out: Cdk-9 IC50; cited from earlier work
[5] = molecular target: Cdk-9/T1 (Homo sapiens, UniProt P50750); assay: Cdk-9/T1 radioactive; type: biochemical; conditions: read-out: % inhibition (±SD) Cdk-9/T1, 500 nM
Sequence of Cdk-9/T1 (P50750 whole entry): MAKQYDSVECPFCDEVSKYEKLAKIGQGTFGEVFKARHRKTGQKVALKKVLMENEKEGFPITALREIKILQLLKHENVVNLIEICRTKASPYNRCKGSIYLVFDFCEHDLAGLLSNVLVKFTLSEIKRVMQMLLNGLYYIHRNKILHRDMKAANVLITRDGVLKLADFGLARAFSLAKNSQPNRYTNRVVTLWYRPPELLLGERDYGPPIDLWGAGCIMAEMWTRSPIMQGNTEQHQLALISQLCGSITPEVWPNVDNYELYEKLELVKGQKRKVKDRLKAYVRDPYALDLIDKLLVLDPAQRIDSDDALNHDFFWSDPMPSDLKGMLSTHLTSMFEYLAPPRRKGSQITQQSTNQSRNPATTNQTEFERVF
Sequence of Cdk-9/T1 (O60563 whole entry partner): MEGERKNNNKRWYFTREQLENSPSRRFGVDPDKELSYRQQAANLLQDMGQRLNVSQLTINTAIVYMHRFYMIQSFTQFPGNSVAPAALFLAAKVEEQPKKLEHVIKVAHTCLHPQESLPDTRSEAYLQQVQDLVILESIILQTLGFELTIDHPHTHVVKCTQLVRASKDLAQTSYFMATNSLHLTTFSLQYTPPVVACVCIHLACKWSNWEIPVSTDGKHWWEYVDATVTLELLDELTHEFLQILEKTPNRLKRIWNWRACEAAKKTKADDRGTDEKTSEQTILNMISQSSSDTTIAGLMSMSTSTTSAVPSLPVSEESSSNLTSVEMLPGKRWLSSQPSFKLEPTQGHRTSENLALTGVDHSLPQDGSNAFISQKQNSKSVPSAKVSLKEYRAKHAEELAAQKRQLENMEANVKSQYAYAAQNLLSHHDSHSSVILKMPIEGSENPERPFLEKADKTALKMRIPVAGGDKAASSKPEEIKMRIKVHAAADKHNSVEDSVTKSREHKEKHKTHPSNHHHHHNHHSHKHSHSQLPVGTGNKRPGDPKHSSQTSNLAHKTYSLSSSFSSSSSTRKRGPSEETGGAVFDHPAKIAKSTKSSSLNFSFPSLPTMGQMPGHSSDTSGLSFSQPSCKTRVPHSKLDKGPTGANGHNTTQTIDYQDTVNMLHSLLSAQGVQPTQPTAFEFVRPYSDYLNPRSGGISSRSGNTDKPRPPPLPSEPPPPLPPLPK
In short: as §1

[6] = oral pharmacokinetics in BALB/c mice; type: in vivo; conditions: 50 mg/kg
In short: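 Male BALB/c mice aged 8–13 weeks received a single oral dose of 50 mg/kg in 1% v/v Tween 80 + 0.5% w/v sodium CMC. Retro-orbital blood was collected into K2EDTA (n = 3/time point) at 0.25–24 h. Plasma was prepared within 30 min and stored below −60 °C. Plasma was analysed by LC-MS/MS (LLOQ 5.05 ng/mL), and parameters were derived by noncompartmental analysis.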

[7] = solubility in reaction solvents for scale-up; type: physicochemical
[8] = in vitro dissolution under sink conditions; type: physicochemical
In short: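 Samples (1 mL) were taken at 15, 30, 60, 120, 240 and 360 min and replaced with fresh prewarmed medium. Samples were filtered (0.45 μm PVDF), diluted in methanol and quantified by HPLC. Runs were in triplicate. AUC0–t was obtained by the trapezoidal rule to the last time point.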

[9] = thermodynamic equilibrium solubility in water; type: physicochemical; conditions: 25 °C, 24 h
In short: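 Excess solid was added to water, vortexed for 5 min, then shaken at 300 rpm and 25 °C for 24 h. After centrifugation (14 000 rpm, 10 min), the supernatant was quantified by reversed-phase C18 HPLC. Elution used a methanol/0.1% formic acid gradient with photodiode detection and a 37 °C column. Calibration covered 5–160 μg/mL.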

| inhibition at 0.5 µM [2] [%] | % moisture content [3] [% w/w] | inhibition at 0.5 µM [5] [%] | T1/2 [6] [h] | AUC(0-t) ([6]; male, BALB/c, mouse, plasma, po, AUC0–t) [ng·h/mL] | Cmax ([6]; male, BALB/c, mouse, plasma, po, Cmax) [ng/mL] | Tmax ([6]; male, BALB/c, mouse, plasma, po, Tmax) [h] | solubility in methanol [7] [µg/mL] | solubility ([7]; methanol, solubility in methanol) [µg/mL] | % drug dissolved in HCl buffer (pH 1.2) at 30 min ([8]; HCl buffer pH 1.2, 0.25% SLS, 30 min) [%] | AUC0–t (mean ± SEM), dissolution in HCl buffer (pH 1.2) ([8]; HCl buffer pH 1.2, 0.25% w/v SLS) [μg/mL min] | dissolution in phosphate buffer (pH 6.8) at the end of 60 min ([8]; phosphate buffer pH 6.8, 0.25% SLS, 60 min) [%] | AUC0–t (mean ± SEM), dissolution in phosphate buffer (pH 6.8) ([8]; phosphate buffer pH 6.8, 0.25% w/v SLS) [μg/mL min] | AUC0–t (mean ± SEM), dissolution in water ([8]; water, 0.25% w/v SLS) [µg·min/mL] | dissolution in water at the end of 120 min ([8]; water, 0.25% w/v SLS, 37 °C, 120 min) [% w/v] | thermodynamic equilibrium solubility in water [9] | SMILES | pKa values of counterions [1] | IC50 [4] [nM] |
| --- | --- | --- | --- | --- | --- | --- | --- | --- | --- | --- | --- | --- | --- | --- | --- | --- | --- | --- |
| – | – | – | – | – | – | – | – | – | – | – | – | – | – | – | – | Nc1ccc(C(=O)O)cc1 [4-aminobenzoic acid] | 2.38 | – |
| – | – | – | – | – | – | – | – | – | – | – | – | – | – | – | – | O=C(O)CC(O)(CC(=O)O)C(=O)O [citric acid] | 3.73 | – |
| 90 ± 0.2 | 3.5 | 94 ± 0.8 | 1.92 | 2570 | 656 | 1 | 500 (≈ 1080 µM) | ~500 (≈ 1080 µM) | 83 | 2102.46 ± 80.09 | 63 | 4898.69 ± 317.03 | 3557.23 ± 247.03 | 49 | ~8.6 µg/mL and 8.61 ± 1.8 µg/mL | CN1CC[C@H](c2c(O)cc(O)c3c(=O)cc(/C=C/c4c(Cl)cccc4Cl)oc23)[C@H](O)C1 [IIIM-290, 2-((E)-2,6-Dichlorostyryl)-5,7-dihydroxy-8-((3S,4R)-3-hydroxy-1-methylpiperidin-4-yl)-4H-chromen-4-one] | – | 1.9 |
